Measurements taken from ChEMBL document CHEMBL4414575, “Yangpumicins F and G, Enediyne Congeners from Micromonospora yangpuensis DSM 45577” (J Nat Prod, 2019).
Converted amounts (≈) assume the structure as drawn. The source made the active and inactive calls. No cut-off for these calls is given here.

Tests used:
Caco-2 [1] = experiment: Cytotoxicity against human Caco2 cells assessed as inhibition of cell viability incubated for 72 hrs by MTT assay; format: functional, cell-based; conditions: Caco-2, 72 h
Method in brief: (§1)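 Cells seeded at 2,000–4,000 per well and left 24 h. They are then exposed to a range of compound concentrations for 72 h. Survival is read by adding CCK-8 solution and measuring absorbance at 450 nm. Mitomycin is the reference control.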

Jurkat = experiment: Cytotoxicity against human Jurkat cells assessed as inhibition of cell viability incubated for 72 hrs by MTT assay; format: functional, cell-based; method in brief: as §1
A549 = experiment: Cytotoxicity against human A549 cells assessed as inhibition of cell viability incubated for 72 hrs by MTT assay; format: functional, cell-based; conditions: A549, 72 h; method in brief: as §1
SK-BR-3 [2] = experiment: Cytotoxicity against human SKBR3 cells assessed as inhibition of cell viability incubated for 72 hrs by MTT assay; format: functional, cell-based; conditions: SK-BR-3, 72 h; method in brief: as §1
Staphylococcus aureus [3] = experiment: Antimicrobial activity against Staphylococcus aureus ATCC 29213 incubated for 18 hrs by resazurin staining based microbroth dilution assay; format: functional; conditions: ATCC 29213, 18 h
Method in brief: (§2)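 Strains grown overnight, diluted to 10^6 CFU/mL in LB broth. Compounds in DMSO, serially diluted in LB (pg/mL to ng/mL range), mixed 1:1 with bacterial suspension. Vancomycin is the reference, 0.03125–16 μg/mL. Plates incubated 37 °C for 18 h, then resazurin added for read-out. Duplicates per plate.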

Staphylococcus aureus [4] = experiment: Antimicrobial activity against Methicillin-resistant Staphylococcus aureus incubated for 18 hrs by resazurin staining based microbroth dilution assay; format: functional
Method in brief: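 Overnight culture diluted to 106 CFU/mL in LB broth, mixed 1:1 with compound serially diluted in LB on the plate from DMSO stock (1–512 ng/mL and 1–512 pg/mL series; vancomycin 0.03125–16 μg/mL). Incubated 37 °C for 18 h, then resazurin added to read growth; MIC taken from broth microdilution, duplicate per plate. Strain is a local hospital MRSA isolate.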

Escherichia coli = experiment: Antimicrobial activity against Escherichia coli incubated for 18 hrs by resazurin staining based microbroth dilution assay; format: functional; method in brief: as §2
Staphylococcus aureus [5] = experiment: Potency index, ratio of MIC for vancomycin to MIC for test compound for antimicrobial activity against Staphylococcus aureus ATCC 29213; format: functional
Method in brief: (§3)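 Overnight bacterial cultures diluted to 10^6 CFU/mL in LB broth, mixed 1:1 with LB holding serial dilutions of test compound (DMSO stocks, 1–512 pg/mL and 1–512 ng/mL series) or vancomycin (0.03125–16 μg/mL). Incubated 37 °C, 18 h, then resazurin added for read-out. Run in duplicate per plate. Index is vancomycin MIC divided by test-compound MIC.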

SK-BR-3 [6] = experiment: Cytotoxicity against human SKBR3 cells assessed as inhibition of cell viability incubated for 8 hrs by rapid killing based MTT assay; format: functional
Method in brief: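 Seeding was 2,000–4,000 cells/well, with 24 h attachment. Compound exposure at varying concentrations lasted only 8 h. Viability was read by CCK-8 absorbance at 450 nm. Mean ± SD of three replicates, with curves fitted.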

Staphylococcus aureus [7] = experiment: Potency index, ratio of MIC for vancomycin to MIC for test compound for antimicrobial activity against Methicillin-resistant Staphylococcus aureus; format: functional; method in brief: as §3
Caco-2 [8] = experiment: Potency index, ratio of YPM G IC50 to compound IC50 for cytotoxicity against human Caco2 cells by MTT assay; format: functional
SK-BR-3 [9] = experiment: Potency index, ratio of YPM G IC50 to compound IC50 for cytotoxicity against human SKBR3 cells by MTT assay; format: functional

Row | Structure (SMILES) | IC50 (Caco-2 [1]) [nM] | IC50 (Jurkat) [nM] | IC50 (A549) [nM] | IC50 (SK-BR-3 [2]) [nM] | MIC (Staphylococcus aureus [3]) [ng/mL] | MIC (Staphylococcus aureus [4]) [ng/mL] | MIC (Escherichia coli) [ng/mL] | Ratio IC50 (Staphylococcus aureus [5]) | Activity (SK-BR-3 [6]) | Ratio IC50 (Staphylococcus aureus [7]) | Ratio IC50 (Caco-2 [8]) | Ratio IC50 (SK-BR-3 [9])
1 | CO[C@@]12[C@H](COC(N)=O)C3=C(C(=O)C(C)=C(N)C3=O)N1C[C@@H]1N[C@@H]12 [MITOMYCIN] | 5800 | 430 | 270 | 1000 |  |  |  |  |  |  |  | 
2 | C[C@@H](O)[C@@]12O[C@]13c1cc(O)c4c(c1N[C@H]2C#C/C=C\C#C[C@H]3O)C(=O)c1c(O)cccc1C4=O | 3.4 | 0.24 | 0.02 | 0.86 | < 0.001 | < 0.001 | 0.128 (≈ 0.281 nM) | 1000000 | Active | 1000000 | 10 | 10
3 | CN[C@H](CC(C)C)C(=O)N[C@H]1C(=O)N[C@@H](CC(N)=O)C(=O)N[C@H]2C(=O)N[C@H]3C(=O)N[C@H](C(=O)N[C@H](C(=O)O)c4cc(O)cc(O)c4-c4cc3ccc4O)[C@H](O)c3ccc(c(Cl)c3)Oc3cc2cc(c3O[C@@H]2O[C@H](CO)[C@@H](O)[C@H](O)[C@H]2O[C@H]2C[C@](C)(N)[C@H](O)[C@H](C)O2)Oc2ccc(cc2Cl)[C@H]1O [VANCOMYCIN] |  |  |  |  |  |  | > 16000 |  |  |  |  | 
4 | O=C1c2cccc(O)c2C(=O)c2c3c(cc(O)c21)[C@@]12O[C@@]1([C@H](O)CO)[C@H](C#C/C=C\C#C[C@H]2O)N3 | 3.16 | 0.17 | 0.24 | 2.56 | < 0.001 | < 0.001 | 0.032 (≈ 0.0679 nM) | 1000000 | Active | 1000000 | 10 | 10
5 | O=C1c2ccccc2C(=O)c2c3c(cc(O)c21)[C@@]12O[C@@]1([C@H](O)CO)[C@H](C#C/C=C\C#C[C@H]2O)N3 | 55.2 | 0.62 | 3.41 | 24.2 | 0.002 (≈ 0.00439 nM) | 0.002 (≈ 0.00439 nM) |  |  |  |  |  | 
